Laboratory results taken from ChEMBL document CHEMBL4725358 (J Med Chem, 2020).
Active and inactive are the calls of the source. The calls are words filed in the database; no cut-off is given here.

Assays:
[1] = molecular target: Probable G-protein coupled receptor 34 (Mus musculus, UniProt Q9R1K6); experiment: (§1) Agonist activity at mouse GPR34 expressed in HEK293 cells co-transfected with AP-TGFalpha/Galphaq/i1 assessed as induction of ectodomain shedding of membrane bound AP-TGFalpha after 1 hr by p-NPP substrate based microplate reader analysis; assay type: cell-based
Probable G-protein coupled receptor 34 (Mus musculus, UniProt Q9R1K6), sequence (Q9R1K6 whole entry, the tested form may be a part): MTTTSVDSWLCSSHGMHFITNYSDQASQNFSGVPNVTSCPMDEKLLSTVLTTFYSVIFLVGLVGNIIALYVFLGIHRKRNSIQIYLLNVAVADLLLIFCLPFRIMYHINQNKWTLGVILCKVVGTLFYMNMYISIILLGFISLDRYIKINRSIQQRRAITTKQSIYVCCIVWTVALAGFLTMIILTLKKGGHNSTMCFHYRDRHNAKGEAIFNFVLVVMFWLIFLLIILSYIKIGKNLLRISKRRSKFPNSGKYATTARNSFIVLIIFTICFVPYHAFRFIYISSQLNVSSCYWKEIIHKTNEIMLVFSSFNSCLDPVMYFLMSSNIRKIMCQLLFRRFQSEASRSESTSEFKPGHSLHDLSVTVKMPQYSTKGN
Method in brief: (§2)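 HEK293 cells transiently transfected with AP-TGFα, chimeric Gα and mouse GPR34 vectors, then treated with compound. Empty-vector cells (AP-TGFα plus chimeric Gα) served as background. Receptor-specific AP-TGFα release was taken after subtracting that background, and concentration-response curves gave EC50 and Emax. Mean and SEM of 3−8 independent experiments.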

[2] = molecular target: Probable G-protein coupled receptor 34 (Mus musculus) (UniProt Q9R1K6); experiment: Agonist activity at mouse GPR34 expressed in HEK293 cells co-transfected with AP-TGFalpha/Galphaq/i1 assessed as induction of ectodomain shedding of membrane bound AP-TGFalpha after 1 hr by p-NPP substrate based microplate reader analysis relative to control; assay type: cell-based; method in brief: as §2
Probable G-protein coupled receptor 34 (Mus musculus), sequence (Q9R1K6 whole entry, the tested form may be a part): as above

[3] = molecular target: Probable G-protein coupled receptor 34 (Mus musculus) (UniProt Q9R1K6); experiment: Agonist activity at mouse GPR34 expressed in HEK293 cells co-transfected with AP-TGFalpha/Galphaq/i1 assessed as induction of ectodomain shedding of membrane bound AP-TGFalpha after 1 hr by p-NPP substrate based microplate reader analysis relative to positive control; assay type: cell-based; method in brief: as §2
[4] = molecular target: Putative P2Y purinoceptor 10 (Mus musculus, UniProt Q8BFU7); experiment: Agonist activity at mouse P2Y10 expressed in HEK293 cells co-transfected with AP-TGFalpha/Galphaq/i1 assessed as induction of ectodomain shedding of membrane bound AP-TGFalpha after 1 hr by p-NPP substrate based microplate reader analysis; assay type: cell-based
Putative P2Y purinoceptor 10, sequence (Q8BFU7 whole entry, the tested form may be a part): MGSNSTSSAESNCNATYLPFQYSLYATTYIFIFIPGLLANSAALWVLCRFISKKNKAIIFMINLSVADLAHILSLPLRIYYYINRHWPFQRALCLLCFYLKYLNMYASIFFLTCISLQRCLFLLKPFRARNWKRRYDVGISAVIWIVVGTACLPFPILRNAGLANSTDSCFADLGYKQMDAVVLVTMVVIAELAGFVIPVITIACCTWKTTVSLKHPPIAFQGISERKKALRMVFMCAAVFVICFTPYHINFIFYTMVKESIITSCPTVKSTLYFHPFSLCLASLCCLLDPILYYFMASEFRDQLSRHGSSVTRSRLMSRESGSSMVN
Method in brief: (§3)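 Run the same way as the GPR34 shedding assay, but with a mouse P2Y10 expression vector in HEK293 cells alongside AP-TGFα and chimeric Gα. Receptor-specific AP-TGFα release was found by subtracting the empty-vector background. EC50 and Emax came from concentration-response curves. Mean and SEM of 3−8 independent experiments.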

[5] = molecular target: Putative P2Y purinoceptor 10 (Mus musculus) (UniProt Q8BFU7); experiment: Agonist activity at mouse P2Y10 expressed in HEK293 cells co-transfected with AP-TGFalpha/Galphaq/i1 assessed as induction of ectodomain shedding of membrane bound AP-TGFalpha after 1 hr by p-NPP substrate based microplate reader analysis relative to control; assay type: cell-based; method in brief: as §3
Putative P2Y purinoceptor 10 (Mus musculus), sequence (Q8BFU7 whole entry, the tested form may be a part): as above

[6] = molecular target: Putative P2Y purinoceptor 10 (Mus musculus) (UniProt Q8BFU7); experiment: Agonist activity at mouse P2Y10 expressed in HEK293 cells co-transfected with AP-TGFalpha/Galphaq/i1 assessed as induction of ectodomain shedding of membrane bound AP-TGFalpha after 1 hr by p-NPP substrate based microplate reader analysis relative to positive control; assay type: cell-based; details: filed as agonist; method in brief: as §3
[7] = molecular target: Probable G-protein coupled receptor 34 (Mus musculus) (UniProt Q9R1K6); experiment: Agonist activity at mouse GPR34 expressed in HEK293 cells co-transfected with Galphaq/i1 assessed as increase in calcium influx by calcium 5 dye based FLIPR assay; assay type: functional, cell-based
Method in brief: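 Mouse GPR34-expressing HEK293 cells were monitored for calcium influx after compound was added at 100 nM or 10 nM. Each run was done in triplicate and reported as mean and S.D.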

[8] = molecular target: Probable G-protein coupled receptor 34 (Homo sapiens, UniProt Q9UPC5); experiment: Agonist activity at human GPR34 expressed in HEK293 cells co-transfected with AP-TGFalpha/Galphaq/i1 assessed as induction of ectodomain shedding of membrane bound AP-TGFalpha after 1 hr by p-NPP substrate based microplate reader analysis; assay type: cell-based
Probable G-protein coupled receptor 34 (Homo sapiens, UniProt Q9UPC5), sequence (Q9UPC5 whole entry, the tested form may be a part): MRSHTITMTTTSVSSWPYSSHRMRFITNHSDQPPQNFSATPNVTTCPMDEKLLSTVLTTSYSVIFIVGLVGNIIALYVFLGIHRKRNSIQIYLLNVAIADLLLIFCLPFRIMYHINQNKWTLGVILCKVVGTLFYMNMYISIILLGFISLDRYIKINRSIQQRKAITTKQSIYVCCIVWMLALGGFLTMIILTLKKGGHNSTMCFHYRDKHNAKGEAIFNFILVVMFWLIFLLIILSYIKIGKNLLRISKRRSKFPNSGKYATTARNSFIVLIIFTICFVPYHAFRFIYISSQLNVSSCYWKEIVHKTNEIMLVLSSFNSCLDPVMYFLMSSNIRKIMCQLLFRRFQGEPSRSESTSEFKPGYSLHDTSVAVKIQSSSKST

[9] = molecular target: T1, G protein-coupled receptor 34a (Danio rerio, UniProt Q6XCC7); experiment: Agonist activity at zebrafish GPR34 type a expressed in HEK293 cells co-transfected with AP-TGFalpha/Galphaq/i1 assessed as induction of ectodomain shedding of membrane bound AP-TGFalpha after 1 hr by p-NPP substrate based microplate reader analysis; assay type: cell-based
T1 sequence (Q6XCC7 whole entry): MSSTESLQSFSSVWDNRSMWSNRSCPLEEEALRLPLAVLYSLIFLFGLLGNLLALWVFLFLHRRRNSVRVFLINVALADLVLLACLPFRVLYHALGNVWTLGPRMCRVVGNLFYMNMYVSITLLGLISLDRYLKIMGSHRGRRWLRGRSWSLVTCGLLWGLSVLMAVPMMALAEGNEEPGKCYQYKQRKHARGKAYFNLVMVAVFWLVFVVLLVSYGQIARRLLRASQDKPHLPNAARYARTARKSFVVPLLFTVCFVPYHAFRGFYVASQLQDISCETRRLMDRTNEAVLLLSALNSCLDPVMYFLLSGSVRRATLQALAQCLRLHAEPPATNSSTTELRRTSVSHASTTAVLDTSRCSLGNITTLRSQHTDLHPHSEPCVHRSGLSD

[10] = molecular target: T2, G protein-coupled receptor 34a (Danio rerio) (UniProt Q6XCC7); experiment: Agonist activity at zebrafish GPR34 type a expressed in HEK293 cells co-transfected with AP-TGFalpha/Galphaq/i1 assessed as induction of ectodomain shedding of membrane bound AP-TGFalpha after 1 hr by p-NPP substrate based microplate reader analysis relative to control; assay type: cell-based
T2 sequence (whole entry): T1 sequence (Q6XCC7 whole entry)

[11] = molecular target: T3, G protein-coupled receptor 34b (Danio rerio, UniProt B0S6P9); experiment: Agonist activity at zebrafish GPR34 type b expressed in HEK293 cells co-transfected with AP-TGFalpha/Galphaq/i1 assessed as induction of ectodomain shedding of membrane bound AP-TGFalpha after 1 hr by p-NPP substrate based microplate reader analysis; assay type: cell-based
T3 sequence (B0S6P9 whole entry): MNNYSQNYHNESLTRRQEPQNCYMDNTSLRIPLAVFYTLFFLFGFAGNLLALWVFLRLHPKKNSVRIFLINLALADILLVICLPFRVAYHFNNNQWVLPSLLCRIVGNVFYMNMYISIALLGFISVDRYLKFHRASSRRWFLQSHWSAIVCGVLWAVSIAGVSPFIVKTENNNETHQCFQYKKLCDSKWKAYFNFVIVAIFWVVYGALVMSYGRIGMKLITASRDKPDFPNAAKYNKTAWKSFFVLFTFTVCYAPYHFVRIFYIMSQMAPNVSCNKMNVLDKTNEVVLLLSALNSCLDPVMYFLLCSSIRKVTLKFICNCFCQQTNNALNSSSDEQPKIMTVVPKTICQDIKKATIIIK

[12] = molecular target: T4, G protein-coupled receptor 34b (Danio rerio) (UniProt B0S6P9); experiment: Agonist activity at zebrafish GPR34 type b expressed in HEK293 cells co-transfected with AP-TGFalpha/Galphaq/i1 assessed as induction of ectodomain shedding of membrane bound AP-TGFalpha after 1 hr by p-NPP substrate based microplate reader analysis relative to control; assay type: cell-based
T4 sequence (whole entry): T3 sequence (B0S6P9 whole entry)

[13] = molecular target: Probable G-protein coupled receptor 34 (Mus musculus) (UniProt Q9R1K6); experiment: as §1; assay type: cell-based; method in brief: as §2

EC50 ([1]; read-out: EC50) [nM] | Emax [2] | fold change (FC) ([3]; filed as agonist) | EC50 [4] [nM] | Emax [5] [%] | fold change (FC) [6] | Activity ([7]; filed as agonist) | EC50 [8] [nM] | pEC50 [13] | EC50 ([1]; hek293) | fold change (FC) [3] | Activity [7] | Compound | EC50 [9] [nM] | Emax [10] [%] | EC50 [11] [nM] | Emax [12] [%]
0.83 | 10.3% | 100 | 1 | 10.6 | 1.7 | Active | 0.75 | – | – | – | – | CCCCCCCCCCCOc1ccccc1CCC(=O)O[C@@H]1CCOC[C@H]1OP(=O)(O)OC[C@H](N)C(=O)O | 510 | 14 | 12 | 25
– | inactive | – | 12 | 11.1 | 0.14 | – | – | inactive | Not Active | inactive | inactive | CCCCCCCCCCCOc1ccccc1CCC(=O)O[C@H]1CCOC[C@@H]1OP(=O)(O)OC[C@H](N)C(=O)O | – | – | – | –

Compound | EC50 ([1]; read-out: EC50) [nM] | Emax [2] | fold change (FC) ([3]; filed as agonist) | EC50 [4] [nM] | Emax [5] [%] | fold change (FC) [6] | Activity ([7]; filed as agonist) | EC50 [8] [nM] | pEC50 [13] | EC50 ([1]; hek293) | fold change (FC) [3] | Activity [7] | EC50 [9] [nM] | Emax [10] [%] | EC50 [11] [nM] | Emax [12] [%]
CCCCCCCC/C=C\CCCCCCCC(=O)OC[C@@H](O)COP(=O)(O)OC[C@H](N)C(=O)O | – | – | – | 20 | 13.6 | – | – | – | – | – | – | – | 130 | 22.1 | 3.5 | 25.1
